Test results reported in ChEMBL document CHEMBL1132240, “Design and synthesis of modified quinolones as antitumoral acridones” (J Med Chem, 1999).

Experiments:
[1] = system: HL-60; test: Relative cytotoxicity against Human promyelocytic Leukemia(HL-60) cells; Value is in range, activity expressed as IC90; format: functional
Procedure, shortened: (§1)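 Second-stage assay on HL-60 (5 × 10^4/well) and soybean-agglutinin-negative mononuclear marrow cells (5 × 10^5/well) from six healthy donors. Four wells per concentration, 48 h at 37 °C, then [125I]iododeoxyuridine plus fluorodeoxyuridine for 18 h. Inhibition from fractional uptake decrease; IC50/IC90 by median-effect equation. Ranges are antilog(mean log ± 2SD); ratios use mean antilogs.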

[2] = system: B16; test: Cytotoxic activity against solid tumor, B16 (murine melanoma) Concentration of agent required to reduce cell viability by 90%; format: functional; conditions: Mus musculus
Procedure, shortened: (§2)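 Modified MTT assay. Cells seeded per well with graded drug: CHO 2.5 × 10^3, B16 5 × 10^3, P388 and LLC 10^4, HL-60 and LoVo 5 × 10^4. After 68 h, MTT (2.5 mg/mL) added for 4 h at 37 °C. Formazan dissolved in DMSO and A550 read. Inhibition taken as fractional A550 decrease vs control. IC50/IC90 from Chou's median-effect equation.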

[3] = system: B16; test: Cytotoxic activity against solid tumor, B16 (murine melanoma) Concentration of agent required to reduce cell viability by 50%; format: functional, cell-based; conditions: Mus musculus; procedure, shortened: as §2
[4] = system: LoVo; test: Cytotoxic activity against solid tumor, LoVo, (human colon adenocarcinoma) Concentration of agent required to reduce cell viability by 50%; format: functional, cell-based; procedure, shortened: as §2
[5] = organism: Homo sapiens; test: Relative cytotoxicity against Human bone marrow samples; Value is in range, activity expressed as IC50; format: functional; procedure, shortened: as §1
[6] = Ratio of antilog(mean log IC90 in bone marrow sample) and antolog(mean log IC90) in HL-60); format: functional; procedure, shortened: as §1
[7] = system: P388; test: In vivo antitumor activity against Murine P388 Leukemia at 75 mg/kg dose;(Median survival time of treated mice)/(median survival time of controls) x100; format: functional, Mus musculus
Procedure, shortened: (§3)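 Female BD2F1 mice (8 weeks, 20-22 g), eight per group, given 10^5 P388 cells ip on day 0. From 24 h later, drug was given ip once daily for 9 days as a micronized suspension in 0.5% carboxymethylcellulose. Deaths were recorded daily over a 33-day study. %T/C = median survival time of treated / median survival time of controls × 100; >125 taken as significant.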

[8] = system: CHO; test: Cytotoxic activity against solid tumor, CHO (Chinese hamster ovaric carcinoma) Concentration of agent required to reduce cell viability by 90%; format: functional; conditions: Cricetulus griseus; procedure, shortened: as §2
[9] = system: HL-60; test: Relative cytotoxicity against Human promyelocytic Leukemia(HL-60) cells; Value is in range, activity expressed as IC50; format: functional, cell-based; procedure, shortened: as §1
[10] = system: HL-60; test: Cytotoxic activity against Human promyelocytic Leukemia HL-60 Concentration of agent required to reduce cell viability by 90%; format: functional; procedure, shortened: as §2
[11] = Ratio of antilog(mean log IC50 in bone marrow sample) and antolog(mean log IC50) in HL-60); format: functional; procedure, shortened: as §1
[12] = system: P388; test: In vivo antitumor activity against Murine P388 Leukemia at 25 mg/kg dose;(Median survival time of treated mice)/(median survival time of controls) x100; format: functional, Mus musculus; procedure, shortened: as §3
[13] = system: P388; test: In vivo antitumor activity against Murine P388 Leukemia at 50 mg/kg dose;(Median survival time of treated mice)/(median survival time of controls) x100; format: functional, Mus musculus; procedure, shortened: as §3
[14] = system: P388; test: In vivo antitumor activity against Murine P388 Leukemia at 100 mg/kg dose;(Median survival time of treated mice)/(median survival time of controls) x100; format: functional, Mus musculus; procedure, shortened: as §3
[15] = system: Lewis lung carcinoma cell line; test: Cytotoxic activity against solid tumor LLC(Lewis lung carcinoma), concentration of agent required to reduce cell viability by 50%; format: functional, cell-based; conditions: Mus musculus; procedure, shortened: as §2
[16] = system: CHO; test: Cytotoxic activity against solid tumor, CHO (Chinese hamster ovaric carcinoma) Concentration of agent required to reduce cell viability by 50%; format: functional, cell-based; conditions: Cricetulus griseus; procedure, shortened: as §2
[17] = system: P388; test: Cytotoxic activity Murine Lymphocytic Leukemia P388 Concentration of agent required to reduce cell viability by 90%; format: functional; conditions: Mus musculus; procedure, shortened: as §2
[18] = system: Lewis lung carcinoma cell line; test: Cytotoxic activity against solid tumor LLC(Lewis lung carcinoma), concentration of agent required to reduce cell viability by 90%; format: functional; conditions: Mus musculus; procedure, shortened: as §2
[19] = Ratio of antilog(mean log IC50 in bone marrow sample) and antolog(mean log IC90) in HL-60); format: functional; procedure, shortened: as §1
[20] = system: P388; test: Cytotoxic activity against Murine Lymphocytic Leukemia P388 Concentration of agent required to reduce cell viability by 50%; format: functional, cell-based; conditions: Mus musculus; procedure, shortened: as §2
[21] = system: LoVo; test: Cytotoxic activity against solid tumor, LoVo, (human colon adenocarcinoma) Concentration of agent required to reduce cell viability by 90%; format: functional; procedure, shortened: as §2
[22] = organism: Homo sapiens; test: Relative cytotoxicity against Human bone marrow samples; Value is in range, activity expressed as IC90; format: functional; procedure, shortened: as §1
[23] = system: HL-60; test: Cytotoxic activity against Human promyelocytic Leukemia HL-60 Concentration of agent required to reduce cell viability by 50%; format: functional, cell-based; procedure, shortened: as §2
[24] = system: B16; test: Cytotoxic activity against solid tumor, B16 (murine melanoma) Concentration of agent required to reduce cell viability by 90%; Not observed; format: functional, cell-based; conditions: Mus musculus; procedure, shortened: as §2
[25] = system: CHO; test: Cytotoxic activity against solid tumor, CHO (Chinese hamster ovaric carcinoma) Concentration of agent required to reduce cell viability by 90%; Not observed; format: functional, cell-based; conditions: Cricetulus griseus; procedure, shortened: as §2
[26] = system: Lewis lung carcinoma cell line; test: Cytotoxic activity against solid tumor LLC(Lewis lung carcinoma), concentration of agent required to reduce cell viability by 90%; not observed; format: functional, cell-based; conditions: Mus musculus; procedure, shortened: as §2
[27] = system: bone marrow cells (human); test: Relative cytotoxicity against Human bone marrow samples; Value is in range, activity expressed as IC50
[28] = system: bone marrow cells (human); test: Relative cytotoxicity against Human bone marrow samples; Value is in range, activity expressed as IC90
[29] = system: P388; test: Cytotoxic activity against murine lymphocytic leukemia P388 concentration of agent required to reduce cell viability by 50%; format: functional, cell-based; conditions: Mus musculus; procedure, shortened: as §2
[30] = system: P388; test: In vivo antitumor activity against Murine P388 Leukemia at 20 mg/kg dose;(Median survival time of treated mice)/(median survival time of controls) x100; format: functional, Mus musculus; procedure, shortened: as §3
[31] = system: P388; test: In vivo antitumor activity against Murine P388 Leukemia at 6.67 mg/kg dose;(Median survival time of treated mice)/(median survival time of controls) x100; format: functional, Mus musculus; procedure, shortened: as §3
[32] = system: HL-60; test: (§4) Relative cytotoxicity against human promyelocytic leukemia(HL-60) cells; format: functional; procedure, shortened: as §1
[33] = Ratio of cytotoxicity of compound towards bone marrow sample and to that of HL-60 was determined as IC50BM/IC50HL; format: functional; procedure, shortened: as §1
[34] = system: CHO; test: Cytotoxic activity against solid tumor, CHO (Chinese hamster ovaric carcinoma) concentration of agent required to reduce cell viability by 90%; format: functional; conditions: Cricetulus griseus; procedure, shortened: as §2
[35] = system: HL-60; test: Cytotoxic activity against human promyelocytic leukemia HL-60 concentration of agent required to reduce cell viability by 50%; format: functional, cell-based; procedure, shortened: as §2
[36] = system: P388; test: Cytotoxic activity against murine lymphocytic leukemia P388 concentration of agent required to reduce cell viability by 90%; format: functional; conditions: Mus musculus; procedure, shortened: as §2
[37] = system: LoVo; test: Cytotoxic activity against solid tumor, LoVo, (human colon adenocarcinoma) concentration of agent required to reduce cell viability by 50%; format: functional, cell-based; procedure, shortened: as §2
[38] = system: B16; test: Cytotoxic activity against solid tumor, B16 (murine melanoma) concentration of agent required to reduce cell viability by 50%; format: functional, cell-based; conditions: Mus musculus; procedure, shortened: as §2
[39] = system: CHO; test: Cytotoxic activity against solid tumor, CHO (Chinese hamster ovaric carcinoma) concentration of agent required to reduce cell viability by 50%; format: functional, cell-based; conditions: Cricetulus griseus; procedure, shortened: as §2
[40] = system: LoVo; test: Cytotoxic activity against solid tumor, LoVo, (human colon adenocarcinoma) concentration of agent required to reduce cell viability by 90%; format: functional; procedure, shortened: as §2
[41] = system: P388; test: In vivo antitumor activity against Murine P388 Leukemia at 60 mg/kg dose;(Median survival time of treated mice)/(median survival time of controls) x100; format: functional, Mus musculus; procedure, shortened: as §3
[42] = system: HL-60; test: Cytotoxic activity against human promyelocytic leukemia HL-60 concentration of agent required to reduce cell viability by 90%; format: functional; procedure, shortened: as §2
[43] = organism: Homo sapiens; test: Relative cytotoxicity against human bone marrow samples; format: functional; procedure, shortened: as §1
[44] = system: B16; test: Cytotoxic activity against solid tumor, B16 (murine melanoma) concentration of agent required to reduce cell viability by 90%; format: functional; conditions: Mus musculus; procedure, shortened: as §2
[45] = Ratio of cytotoxicity of compound towards bone marrow sample and to that of HL-60 was determined as IC90BM/IC90HL; format: functional; procedure, shortened: as §1
[46] = system: HL-60; test: as §4; format: functional, cell-based; procedure, shortened: as §1
[47] = Ratio of cytotoxicity of compound towards bone marrow sample and to that of HL-60 was determined as IC50BM/IC90HL; format: functional; procedure, shortened: as §1

## CCN(CC)CCn1c2cc(Cl)c(N)cc2c(=O)c2c(O)cc(O)cc21
[1]
  IC90: 5.74 µM
[2]
  IC90: 5.9 µM
[3]
  IC50: 1 µM
[4]
  IC50: 5.4 µM
[5]
  IC50: 1.52 µM
[6]
  Ratio: 0.7
[7]
  T/C: 110%
[8]
  IC90: 6.3 µM
[9]
  IC50: 3.61 µM
[10]
  IC90: 10 µM
[11]
  Ratio: 0.3
[12]
  T/C: 105%
[13]
  T/C: 109%
[14]
  T/C: 111%
[15]
  IC50: 3.6 µM
[16]
  IC50: 1.5 µM
[17]
  IC90: 3.5 µM
[18]
  IC90: 11 µM
[19]
  Ratio: 0.2
[20]
  IC50: 1.4 µM
[21]
  IC90: 14 µM
[22]
  IC90: 6.46 µM
[23]
  IC50: 3.9 µM

## CCN(CC)CCn1c2cc(N3CCC(O)CC3)c(N)cc2c(=O)c2c(O)cc(O)cc21
[1]
  IC90: 0.657 µM
[3]
  IC50: 1.7 µM
[4]
  IC50: > 32 µM
[5]
  IC50: 0.168 µM
[6]
  Ratio: 1.1
[9]
  IC50: 0.51 µM
[10]
  IC90: 3.6 µM
[24]
  IC90: Not observed
[25]
  IC90: Not observed
[11]
  Ratio: 0.4
[15]
  IC50: 8.7 µM
[16]
  IC50: 23 µM
[17]
  IC90: 1.6 µM
[26]
  IC90: Not observed
[19]
  Ratio: 0.3
[20]
  IC50: 0.62 µM
[21]
  IC90: > 32 µM
[22]
  IC90: 0.672 µM
[23]
  IC50: 2.2 µM

## O=C1c2c(O)ccc(O)c2C(=O)c2c(NCCNCCO)ccc(NCCNCCO)c21 [MITOXANTRONE]
[1]
  IC90: 8.03 µM
[27]
  IC50: 27.6 µM
[6]
  Ratio: 11.6
[9]
  IC50: 3.35 µM
[11]
  Ratio: 4.8
[28]
  IC90: 38.7 µM
[19]
  Ratio: 2.1

## CCN(CC)CCn1c2cc(Cl)c(N)cc2c(=O)c2c(O)cc(OC)cc21
[29]
  IC50: 3.8 µM
[30]
  T/C: 97%
[31]
  T/C: 83%
[32]
  IC90: 2.93 µM
[33]
  Ratio: 1.2
[34]
  IC90: 5.9 µM
[35]
  IC50: 4.2 µM
[36]
  IC90: 8 µM
[37]
  IC50: 1.5 µM
[38]
  IC50: 1.6 µM
[39]
  IC50: 1.1 µM
[15]
  IC50: 5 µM
[40]
  IC90: 6.3 µM
[41]
  T/C: 100%
[42]
  IC90: 8.4 µM
[43]
  IC50: 3.26 µM
  IC90: 14.8 µM
[18]
  IC90: 11 µM
[44]
  IC90: 4 µM
[45]
  Ratio: 4.1
[46]
  IC50: 1.86 µM
[47]
  Ratio: 0.8

## COc1cc([C@@H]2c3cc4c(cc3[C@@H](O[C@@H]3O[C@@H]5CO[C@@H](C)O[C@H]5[C@H](O)[C@H]3O)[C@H]3COC(=O)[C@H]23)OCO4)cc(OC)c1O [ETOPOSIDE]
[29]
  IC50: 0.24 µM
[32]
  IC90: 0.73 µM
[33]
  Ratio: 1.8
[34]
  IC90: 7.7 µM
[35]
  IC50: 1.2 µM
[36]
  IC90: 0.63 µM
[37]
  IC50: 2.3 µM
[38]
  IC50: 0.32 µM
[39]
  IC50: 0.35 µM
[15]
  IC50: 1.1 µM
[40]
  IC90: 44 µM
[42]
  IC90: 3.1 µM
[43]
  IC50: 0.99 µM
  IC90: 7.02 µM
[18]
  IC90: 4.5 µM
[44]
  IC90: 1.9 µM
[45]
  Ratio: 5.6
[46]
  IC50: 0.367 µM
[47]
  Ratio: 0.9
